Measurements published in ChEMBL document CHEMBL2016448, “Discovery of new piperidine amide triazolobenzodiazepinones as intestinal-selective CCK1 receptor agonists” (Bioorg Med Chem Lett, 2012).

Experiments:
[1] = biological target: T1, Cholecystokinin receptor type A (Homo sapiens) (UniProt P32238); test: Agonist activity at human CCK1 receptor assessed as increase in CCK8-induced calcium release incubated in dark for 30 mins followed by light incubation for 30 mins measured by FLIPR assay relative to CCK8; format: functional
T1 sequence (whole entry): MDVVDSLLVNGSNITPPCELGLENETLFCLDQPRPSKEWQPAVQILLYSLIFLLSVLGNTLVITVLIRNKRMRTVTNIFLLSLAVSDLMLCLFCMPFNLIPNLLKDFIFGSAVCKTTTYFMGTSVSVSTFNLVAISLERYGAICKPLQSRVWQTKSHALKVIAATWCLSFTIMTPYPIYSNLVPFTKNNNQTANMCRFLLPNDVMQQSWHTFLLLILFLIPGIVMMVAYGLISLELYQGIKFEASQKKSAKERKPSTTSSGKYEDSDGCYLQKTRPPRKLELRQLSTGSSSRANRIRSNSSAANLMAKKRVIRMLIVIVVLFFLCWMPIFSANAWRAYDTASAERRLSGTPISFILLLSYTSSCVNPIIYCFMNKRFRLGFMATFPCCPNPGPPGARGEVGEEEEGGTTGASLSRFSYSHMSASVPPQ
Procedure, shortened: (§1)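 FLIPR functional assay in CHO cells expressing human CCK1R. Agonism expressed as % of the CCK-8 peptide response. Initial screen at 30 µM, with >30% counted as active. Actives then run as full dose–response. EC50 is the geometric mean of at least 2 independent experiments.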

[2] = biological target: T2, Cholecystokinin receptor type A (Homo sapiens, UniProt P32238); test: Agonist activity at human CCK1 receptor assessed as increase in CCK8-induced calcium release incubated in dark for 30 mins followed by light incubation for 30 mins measured by FLIPR assay; format: functional; procedure, shortened: as §1
T2 sequence (P32238 whole entry): T1 sequence (whole entry)

[3] = Intrinsic clearance in human microsomes; format: ADME, Microsome
Procedure, shortened: (§2)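 Intrinsic clearance measured in human liver microsomes. The free value is corrected for microsomal binding.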

[4] = biological target: T2, Cholecystokinin receptor type A; test: Displacement of [125I]-CCK-8 from human CCK1 receptor expressed in CHO cells after 90 mins by liquid scintillation counting
[5] = Lipophilicity, log D of the compound at pH 7.4; format: physicochemical; conditions: buffer, read-out: logD
[6] = Drug excretion in Sprague-Dawley rat bile at 1 mg/kg, iv measured after 24 hrs; format: ADME, organism-based; design: dose 1 mg/kg, route intravenous; conditions: read-out: Ae
Procedure, shortened: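 Bile-cannulated rats dosed iv at 1 mg/kg. Bile collected over 24 h and % of dose excreted into bile determined.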

[7] = Free intrinsic clearance in human microsomes; format: ADME, Microsome; procedure, shortened: as §2
Mus musculus [8] = test: Antiobesity in C57Bl/6J mouse assessed as reduction in gall bladder weight at 0.6 mg/kg, po measured after 1 hr relative to control; format: functional; design: scale not given: the % may be the effect or the level left
Blood = test: Drug level in C57Bl/6J mouse blood at 0.6 mg/kg; format: ADME, organism-based; design: dose 0.6 mg/kg; conditions: in vivo
Rattus norvegicus [9] = test: Antiobesity in diet-induced obese Sprague-Dawley rat assessed as decrease in body weight gain at 2 mg/kg, po measured after 5 days; format: functional; design: scale not given: the % may be the effect or the level left
[10] = Drug level in C57Bl/6J mouse bile at 0.6 mg/kg; format: ADME, organism-based; design: dose 0.6 mg/kg; conditions: in vivo
[11] = Oral bioavailability in Sprague-Dawley rat at 6 mg/kg; format: ADME, organism-based; conditions: in vivo
Procedure, shortened: (§3)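 Male Sprague–Dawley rats dosed iv or po. Oral doses given in SDD formulation. Plasma PK parameters reported as mean of n = 3 rats.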

[12] = Cmax in Sprague-Dawley rat plasma at 6 mg/kg, po; format: ADME, organism-based; design: dose 6 mg/kg, route oral; procedure, shortened: as §3
[13] = AUC (0 to last) in Sprague-Dawley rat at 6 mg/kg, po; format: ADME, organism-based; design: dose 6 mg/kg, route oral, time 0 - last; conditions: plasma; procedure, shortened: as §3
Mus musculus [14] = test: Antiobesity in C57Bl/6J mouse assessed as reduction in gall bladder weight at 0.2 mg/kg, po measured after 24 hr relative to control; format: functional; design: scale not given: the % may be the effect or the level left
[15] = Bioavailability in Sprague-Dawley rat portal system; format: ADME, organism-based
Plasma = test: Plasma clearance in Sprague-Dawley rat at 0.3 mg/kg, iv; format: ADME, organism-based; design: dose 0.3 mg/kg, route intravenous; conditions: in vivo; procedure, shortened: as §3
Mus musculus [16] = test: Antiobesity in C57Bl/6J mouse assessed as decrease in food intake at 0.2 mg/kg, po measured after 2 hr relative to control; format: functional; design: scale not given: the % may be the effect or the level left
Procedure, shortened: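 Mice fasted overnight, then refed. Compound given orally in SDD formulation at increasing doses. Food intake measured at 2 h against vehicle-treated mice. Minimally efficacious dose defined as significant inhibition (p <0.05).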

[17] = Volume of distribution at steady state in Sprague-Dawley rat at 0.3 mg/kg, iv; format: ADME, organism-based; design: dose 0.3 mg/kg, route intravenous; conditions: in vivo, read-out: Vdss; procedure, shortened: as §3
[18] = Tmax in Sprague-Dawley rat at 6 mg/kg, po; format: ADME, organism-based; design: dose 6 mg/kg, route oral; conditions: in vivo; procedure, shortened: as §3
Rattus norvegicus [19] = test: Antiobesity in diet-induced obese Sprague-Dawley rat assessed as decrease in food intake at 6 mg/kg, po measured after 5 days relative to control; format: functional; design: scale not given: the % may be the effect or the level left
Rattus norvegicus [20] = test: Antiobesity in diet-induced obese Sprague-Dawley rat assessed as decrease in food intake at 2 mg/kg, po measured after 5 days relative to control; format: functional; design: scale not given: the % may be the effect or the level left
Rattus norvegicus [21] = test: Antiobesity in diet-induced obese Sprague-Dawley rat assessed as decrease in body weight gain at 6 mg/kg, po measured after 5 days; format: functional; design: scale not given: the % may be the effect or the level left
[22] = Half life in Sprague-Dawley rat at 0.3 mg/kg, iv; format: ADME, organism-based; design: dose 0.3 mg/kg, route intravenous; conditions: in vivo; procedure, shortened: as §3
Rattus norvegicus [23] = test: Toxicity in Sprague-Dawley rat assessed as gastrointestinal side-effects at 2 to 6 mg/kg, po; format: organism-based; design: dose 2-6 mg/kg, route oral; conditions: in vivo
Procedure, shortened: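 Diet-induced obese rats dosed orally at 2 and 6 mg/kg for 5 days and monitored for gastrointestinal side-effects.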

Rattus norvegicus [24] = test: fCmax in Sprague-Dawley rat at 6 mg/kg, po; format: ADME, organism-based; design: dose 6 mg/kg, route oral; conditions: in vivo; procedure, shortened: as §3
[25] = AUC (0 to last) in Sprague-Dawley rat at 0.3 mg/kg, iv; format: ADME, organism-based; design: time 0 - last, dose 0.3 mg/kg, route intravenous; conditions: plasma; procedure, shortened: as §3
[26] = fCmax in Sprague-Dawley rat portal system; format: ADME

Efficacy [1] [%] | EC50 [2] [nM] | clearance [3] [µL/min/mg] | IC50 [4] [nM] | logD [5] | CL free [7] [µL/min/mg] | SMILES | dose excreted at 24 h [6] [%] | Activity (Mus musculus [8]) [%] | further results
85 | 1310 | 148 | 68.6 | – | – | O=C(CN1C(=O)C(Cc2c[nH]c3ccccc23)c2nnc(-c3ccccc3)n2-c2ccccc21)N1CCC(Cc2ccccc2)C1 (mixture of isomers) | – | – | –
88 | 256 | 76 | 4.24 | – | – | O=C1C(Cc2c[nH]c3ccccc23)c2nnc(-c3ccccc3)n2-c2ccccc2N1CC(=O)N1CCCCC1CC1CCCCC1 (mixture of isomers) | – | – | –
75 | 669 | – | 87.6 | 5.1 | – | Cc1cccc(CC2CCCCN2C(=O)CN2C(=O)[C@@H](Cc3n[nH]c4ccccc34)c3nnc(-c4ccccc4)n3-c3ccccc32)c1 (some centres not stated) | – | – | –
100 | 2.7 | – | 9.9 | 3.1 | 154 | COCCC1CCCCN1C(=O)CN1C(=O)[C@@H](Cc2n[nH]c3ccccc23)c2nnc(-c3ccccc3)n2-c2ccccc21 (single isomer, unassigned) | 0.26 | 85 | –
72 | 380 | – | 38.1 | 4.7 | – | CC(C)N(Cc1ccccc1)C(=O)CN1C(=O)[C@@H](Cc2n[nH]c3ccccc23)c2nnc(-c3ccccc3)n2-c2ccccc21 | – | – | –
83 | 2120 | – | 168 | – | – | O=C1C(Cc2c[nH]c3ccccc23)c2nnc(-c3ccccc3)n2-c2ccccc2N1CC(=O)N1CCCC1c1ccccc1 (mixture of isomers) | – | – | –
103 | 12.9 | – | 36 | 4.6 | 846 | O=C1[C@@H](Cc2n[nH]c3ccccc23)c2nnc(-c3ccccc3)n2-c2ccccc2N1CC(=O)N1CCCCC1Cc1ccccc1 (some centres not stated) | 0.32 | 91 | –
89 | – | – | – | 5.6 | 2300 | Cc1cc(C)cc(C[C@H]2CCCCN2C(=O)CN2C(=O)[C@@H](Cc3n[nH]c4ccccc34)c3nnc(-c4ccccc4)n3-c3ccccc32)c1 | 0.044 | 89 | Drug uptake (Blood): Not Active; Activity (Rattus norvegicus [9]): 22%; Drug uptake [10]: Not Active; bioavailability [11]: 0.13%; Cmax [12]: 0.46 ng/mL; AUC(0-t) [13]: 0.74 ng·h/mL; Activity (Mus musculus [14]): 19%; bioavailability [15]: 0.56%; clearance (Plasma): 176 mL/min/kg; Activity (Mus musculus [16]): 34%; Vd [17]: 17.6 L/kg; Tmax [18]: 0.25 h; Activity (Rattus norvegicus [19]): 25%; Activity (Rattus norvegicus [20]): 19%; Activity (Rattus norvegicus [21]): 44%; half-life [22]: 2.04 h; Activity (Rattus norvegicus [23]): Non-toxic; fCmax (Rattus norvegicus [24]): 0.014 nM; AUC(0-t) [25]: 29 ng·h/mL; fCmax [26]: 0.063 nM
105 | 31.9 | 114 | 93.3 | – | – | O=C1C(Cc2c[nH]c3ccccc23)c2nnc(-c3ccccc3)n2-c2ccccc2N1CC(=O)N1CCCCC1Cc1ccccn1 (mixture of isomers) | – | – | –
